This is one part of a sample in which hits are shown more often than they occur.
A1 apoptosis 2: A1 inhibitors via caspase activation, primary screen, cell-based, luminescence, HTS, two replicates | caspase activation, % (no concentration beside the values) | MEF A1-2A-BIM cells, caspase-Glo luminescence, 3 h; percent of clofoctol response, DMSO zero | 24,000 tested, under 10 active; in the data active = caspase activation above about 5.9%
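system = A1-2A-BIM-expressing MEF cells | quantity = 2500 MEF cells/well | dosing = 50 nL compound per well, pinned | schedule = overnight cell settling, then 3 h compound exposure, 37 °C | signal = luminescence from DEVD-luciferin Caspase-Glo reagent, 1:1 in 50 mM HEPES, 1 h RT | read-out = Caspase-3/7 activation, seen as rise in luminescence signal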
INS-1E ATP HTS: protection of INS-1E cells from cytokine death, primary screen, ATP luminescence, single point; INS-1E cytokine-induced death, 48 h; normalised: neutral wells 0, positive control 100; protection from cytokine-induced ATP loss, % at 10 µM; 20,000 compounds, 0.1% hits; AID 488910, 2010;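 active = mean replicate protection from cytokine-induced ATP loss at least 50% and at least 75% of replicates each reaching 50%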
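Assay system – rat INS-1E insulinoma cell line · Quantity – 8000 cells per well · Buffer or medium – RPMI without phenol red, 5% FBS · Schedule – 48 h co-treatment, 10 min post-lysis read · Technique – luminescent ATP assay (CellTiter-Glo)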
T cruzi intra: inhibitors of intracellular Trypanosoma cruzi, primary screen, cell-based, plate reader, single point, set 2 | intracellular Trypanosoma cruzi in host cells | activity score (inhibition), % at 5.01 µM | 22,000 compounds, 4.9% hits | AID 651903, 2012; in the data active = activity score above about 55%;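 also: parasites and compound incubated about four days before reading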
A number is an active result; - = inactive; . = no result shown.

SMILES	A1 apoptosis 2	INS-1E ATP HTS	T cruzi intra
Cc1noc(C)c1NC(=O)Nc1ccc2c(c1)C(=O)N([C@H](C)CO)C[C@@H](C)[C@H](CN(C)Cc1ccc(C(=O)Nc3ccccc3N)cc1)O2	-	-	-
C[C@@H]1CN([C@H](C)CO)C(=O)Cc2cc(NC(=O)Nc3ccc(C(F)(F)F)cc3)ccc2O[C@@H]1CN(C)Cc1ccc2c(c1)OCO2	-	-	62
COc1ccc(S(=O)(=O)N[C@@H]2CCCN(Cc3cccc(OCCO)c3)C2)cc1	-	.	.
C[C@@H]1CN([C@H](C)CO)C(=O)Cc2cc(N(C)C)ccc2O[C@@H]1CN(C)Cc1ccc(Oc2ccccc2)cc1	-	-	-
Cc1nc(S(=O)(=O)NC[C@@H]2CCCN(Cc3cccc(OCCO)c3)C2)cn1C	-	.	.
CCOc1cc(OCC)cc(C(=O)N[C@@H](Cc2ccc(N=[N+]=[N-])cc2)C(=O)OC)c1	-	.	.
C[C@@H]1CN([C@@H](C)CO)C(=O)CCCn2cc(nn2)CO[C@H]1CN(C)Cc1ccc(Oc2ccccc2)cc1	-	-	67.5
C[C@@H]1CN([C@H](C)CO)C(=O)Cc2cc(NS(C)(=O)=O)ccc2O[C@@H]1CN(C)Cc1ccc(Cl)c(Cl)c1	.	-	-
[N-]=[N+]=NCc1ccccc1C[C@]1(C(=O)N2CCOCC2)N=C(c2ccc(OCCCO)cc2)O[C@H]1c1ccccc1	-	.	.
NNC(=O)c1ccc(COc2cc(Cl)ccc2Cl)o1	.	.	-
C[C@@H]1CN([C@H](C)CO)C(=O)c2cc(NC(=O)Cc3cn(C)c4ccccc34)ccc2O[C@@H]1CN(C)Cc1ccc(Cl)c(Cl)c1	.	-	79.1
C[C@@H]1CN([C@H](C)CO)C(=O)c2cccc(NC(=O)Nc3ccc(C(F)(F)F)cc3)c2O[C@H]1CN(C)C(=O)Nc1ccc2c(c1)OCO2	-	-	66.4
C[C@@H]1CCCCO[C@@H](CN(C)CC2CCCCC2)[C@@H](C)CN([C@H](C)CO)C(=O)c2cc(NC(=O)Nc3ccc(F)cc3)ccc2O1	.	-	71
C[C@H]1CN([C@@H](C)CO)C(=O)Cc2cc(NC(=O)Nc3cccc4ccccc34)ccc2O[C@@H]1CN(C)CC1CC1	-	-	-
COC(=O)CCCCCCC(=O)N/N=C/c1ccc(O)c(F)c1	.	-	-
C[C@H]1CN([C@@H](C)CO)C(=O)c2cccc(NC(=O)Nc3cccc4ccccc34)c2O[C@H]1CN(C)Cc1ccc2c(c1)OCO2	-	-	64.6
CC(C)(C)OC(=O)CC[C@@]12N=C(c3ccc(OCCCO)cc3)O[C@@H]1c1ccccc1N(CCS(=O)(=O)c1ccccc1)C2=O	-	.	.
COc1ccc(S(=O)(=O)Nc2ccc3c(c2)CC(=O)N([C@H](C)CO)C[C@H](C)[C@H](CN(C)S(=O)(=O)c2ccc(C)cc2)O3)cc1	-	-	-
Cc1ccc(S(=O)(=O)Nc2ccc3c(c2)CC(=O)N([C@@H](C)CO)C[C@H](C)[C@@H](CN(C)S(=O)(=O)c2ccc(C)cc2)O3)cc1	.	-	-
NC(=O)NCC#Cc1ccc2c(c1)[C@]1(C(=O)N2)[C@H](C(=O)N2CCCCCCC2)[C@H]2C(=O)O[C@H](c3ccccc3)[C@H](c3ccccc3)N2[C@@H]1c1ccccc1OCCO	-	.	.
Cc1ccc(S(=O)(=O)Nc2ccc3c(c2)CC(=O)N([C@H](C)CO)C[C@@H](C)[C@@H](CN(C)S(=O)(=O)c2ccc(Cl)cc2)O3)cc1	-	-	66.3
C[C@@H]1CN([C@H](C)CO)C(=O)Cc2cc(NC(=O)Cc3cn(C)c4ccccc34)ccc2O[C@H]1CN(C)Cc1ccncc1	-	-	-
O=C(NO)c1ccc(C(=O)N/N=C/c2ccc3c(c2)CCO3)cc1	.	-	-
CC(C)(C)OC(=O)NCCOCCOCCNc1ncnc2ccccc12	-	.	.
O=C(CCCCCCC(=O)N/N=C/c1ccc(-n2ccnc2)cc1)NO	-	.	.
SMILES	A1 apoptosis 2	INS-1E ATP HTS	T cruzi intra
C[C@@H]1CN([C@H](C)CO)C(=O)c2cccc(NC(=O)CCCCCC(=O)Nc3ccccc3N)c2O[C@@H]1CN(C)S(=O)(=O)c1ccc(F)cc1	.	-	61
C[C@H](CO)N1C[C@H](C)[C@H](CN(C)Cc2ccccc2)Oc2ccc(NC(=O)Cc3cn(C)c4ccccc34)cc2CC1=O	-	-	-
C[C@@H]1CN([C@@H](C)CO)C(=O)c2cccc(NC(=O)c3nc4ccccc4s3)c2O[C@@H]1CN(C)S(=O)(=O)c1ccccc1	.	-	60.4
C[C@@H]1CN([C@H](C)CO)C(=O)Cc2cc(NC(=O)NC3CCCCC3)ccc2O[C@H]1CN(C)Cc1ccc(Oc2ccccc2)cc1	-	-	64
O=C(NO)c1cccc(C(=O)N/N=C/c2ccc(N3CCCC3)cc2)c1	-	-	-
COC(=O)CCCCCCC(=O)NN	.	-	-
CN(C)CCCOc1ccc(/C=N/NC(=O)c2ccccc2O)cc1	-	-	-
C[C@@H]1CCCCO[C@@H](CN(C)CC2CCCCC2)[C@@H](C)CN([C@H](C)CO)C(=O)c2cc(NC(=O)Nc3ccc(C(F)(F)F)cc3)ccc2O1	.	-	73
O=C(O)c1ccc(/C=N/NC(=O)c2cccc(C(=O)NO)c2)cc1	-	-	-
C[C@@H]1CCCCO[C@H](CN(C)C(=O)Nc2ccc(C(F)(F)F)cc2)[C@@H](C)CN([C@H](C)CO)C(=O)c2cc(NC(=O)Nc3ccc4c(c3)OCO4)ccc2O1	.	-	59.1
Cc1ccc(S(=O)(=O)Nc2ccc3c(c2)CC(=O)N([C@H](C)CO)C[C@@H](C)[C@@H](CN(C)S(=O)(=O)c2cccs2)O3)cc1	-	-	67.6
C[C@H](CO)N1C[C@H](C)[C@H](CN(C)C(=O)Nc2ccc3c(c2)OCO3)OCCCC[C@H](C)Oc2ccc(NC(=O)Nc3ccc(C(F)(F)F)cc3)cc2C1=O	-	.	.
O=C(N/N=C/C1=CCCCC1)c1ccccc1O	-	-	-
C[C@H](CO)N1C[C@H](C)[C@H](CN(C)S(=O)(=O)c2ccc(C#N)cc2)Oc2ncc(-c3cccc(C(F)(F)F)c3)cc2C1=O	-	.	-
C=CCOC(=O)[C@H]1[C@@H]2C(=O)O[C@@H](c3ccccc3)[C@@H](c3ccccc3)N2[C@@H](c2ccc(OCCOC(=O)[C@@H]3C[C@@H]4C(=O)N5CCC[C@H]5C(=O)N4[C@@H]3c3ccc(O)cc3)cc2)[C@]12C(=O)Nc1ccccc12	-	.	.
C[C@H]1CN([C@@H](C)CO)C(=O)c2cc(NS(=O)(=O)c3cccs3)ccc2O[C@H]1CN(C)Cc1ccc(C(=O)Nc2ccccc2N)cc1	.	-	-
C[C@H]1CN([C@@H](C)CO)C(=O)c2cccc(NC(=O)c3ccncc3)c2O[C@H]1CN(C)C(=O)Nc1ccccc1	-	-	79
COc1cc(/C=C/C=N/NC(=O)c2ccccn2)ccc1O	.	-	-

Screens from PubChem.
